Here are results for 16 molecules from ChEMBL document CHEMBL1944596, “7,8-dichloro-1-oxo-β-carbolines as a versatile scaffold for the development of potent and selective kinase inhibitors with unusual binding modes” (J Med Chem, 2012).

The source made the active and inactive calls.

The nature of assay [1]: Binding affinity to RSK4beta assessed as change in thermal denaturation at 10 uM by thermal stability shift assay. The procedure, abridged:
(§1)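 Each compound was screened across a kinase panel by thermal stability shift assay. The read-out was the shift in protein melting temperature (ΔTm, in °C) relative to the unliganded kinase. A ΔTm of 4.0 °C served as the hit cutoff.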

Assay [2] has as its target T1, Serine/threonine-protein kinase pim-3 (Homo sapiens, UniProt Q86V86). Put plainly: Binding affinity to PIM3 assessed as change in thermal denaturation at 10 uM by thermal stability shift assay. The procedure, abridged: as §1
Assay [3] has as its target T2, Serine/threonine-protein kinase haspin (Homo sapiens) (UniProt Q8TF76).
T2 sequence (whole entry): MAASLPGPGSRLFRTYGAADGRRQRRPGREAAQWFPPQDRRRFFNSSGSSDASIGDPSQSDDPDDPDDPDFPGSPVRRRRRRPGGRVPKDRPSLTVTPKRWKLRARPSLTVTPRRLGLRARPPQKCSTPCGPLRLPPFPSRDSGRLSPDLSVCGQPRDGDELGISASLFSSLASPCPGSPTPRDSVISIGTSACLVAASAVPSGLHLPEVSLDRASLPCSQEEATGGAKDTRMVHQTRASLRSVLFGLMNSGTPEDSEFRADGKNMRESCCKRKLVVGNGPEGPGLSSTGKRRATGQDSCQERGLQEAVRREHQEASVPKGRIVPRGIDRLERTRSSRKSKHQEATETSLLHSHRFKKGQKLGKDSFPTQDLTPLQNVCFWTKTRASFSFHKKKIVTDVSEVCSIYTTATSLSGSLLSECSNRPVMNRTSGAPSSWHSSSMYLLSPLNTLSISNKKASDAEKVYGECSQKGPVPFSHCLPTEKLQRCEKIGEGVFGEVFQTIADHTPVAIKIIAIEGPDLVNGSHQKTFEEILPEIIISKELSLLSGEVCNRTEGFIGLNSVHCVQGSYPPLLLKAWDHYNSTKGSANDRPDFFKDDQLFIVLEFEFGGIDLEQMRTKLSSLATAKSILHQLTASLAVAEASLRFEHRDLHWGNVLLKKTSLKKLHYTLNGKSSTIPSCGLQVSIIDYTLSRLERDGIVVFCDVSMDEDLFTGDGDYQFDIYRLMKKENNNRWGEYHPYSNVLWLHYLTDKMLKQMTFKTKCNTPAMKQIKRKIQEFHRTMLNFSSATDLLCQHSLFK
Put plainly: Binding affinity to Haspin assessed as change in thermal denaturation at 10 uM by thermal stability shift assay. The procedure, abridged:
as §1

In assay [4] the target is Serine/threonine-protein kinase PLK1 (Homo sapiens) (UniProt P53350). Put plainly: Binding affinity to PLK1 assessed as change in thermal denaturation at 10 uM by thermal stability shift assay. The procedure, abridged:
as §1

Assay [5] addresses T3, Serine/threonine-protein kinase 17A (Homo sapiens) (UniProt Q9UEE5).
T3 sequence (whole entry): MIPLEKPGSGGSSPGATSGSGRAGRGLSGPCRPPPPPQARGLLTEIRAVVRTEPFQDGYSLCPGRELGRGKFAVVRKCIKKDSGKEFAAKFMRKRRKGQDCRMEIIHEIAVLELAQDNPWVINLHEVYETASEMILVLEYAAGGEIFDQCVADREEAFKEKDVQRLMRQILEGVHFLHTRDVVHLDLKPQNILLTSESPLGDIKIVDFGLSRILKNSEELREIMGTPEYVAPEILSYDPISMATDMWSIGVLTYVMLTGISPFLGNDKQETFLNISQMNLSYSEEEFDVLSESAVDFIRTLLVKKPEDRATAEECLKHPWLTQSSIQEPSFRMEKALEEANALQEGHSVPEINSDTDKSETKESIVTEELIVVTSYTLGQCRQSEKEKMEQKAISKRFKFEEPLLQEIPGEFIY
Put plainly: Binding affinity to DRAK1 assessed as change in thermal denaturation at 10 uM by thermal stability shift assay. An outline of the steps: as §1

Assay [6] has as its target Mast/stem cell growth factor receptor Kit (Homo sapiens) (UniProt P10721). Put plainly: Inhibition of cKIT using ATP as substrate.
For assay [7], the target named is Receptor-type tyrosine-protein kinase FLT3 (Homo sapiens) (UniProt P36888). Put plainly: Inhibition of FLT3 using ATP as substrate.
Assay [8] has as its target Platelet-derived growth factor receptor alpha (Homo sapiens) (UniProt P16234). Put plainly: Inhibition of PDGFRalpha using ATP as substrate.
The next assay relates to MV4-11. Put plainly: Inhibition of PIM-mediated 4E-BP1 phosphorylation in human MV4-11 cells after 180 mins by Western blot analysis. The class given is cell-based. An outline of the steps:
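MV4;11 cells at 5 × 10^5/mL in RPMI 1640 with 10% FCS, 37 °C, 5% CO2, treated at 0–10 μM for varied times. Lysed on ice in Triton X-100 buffer with NaF, Na3VO4 and protease inhibitors. 50 μg protein run on 15% SDS–PAGE and blotted for phospho-4E-BP1 with HRP chemiluminescence. Reprobed for total 4E-BP1 and β-actin as loading controls.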
Background: In western blotting, separated proteins are transferred to a membrane and probed.

Assay [9] deals with Proto-oncogene tyrosine-protein kinase receptor Ret (Homo sapiens, UniProt P07949). Put plainly: Inhibition of RET using ATP as substrate.
A short description of assay [10]: Growth inhibition of human SEM cells after 48 hrs by WST-1 assay. The class given is functional, cell-based. The procedure, abridged: (§2)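 Compound (0–10 μM) added to the culture medium and incubated 48 h. Proliferation and viability read by WST-1 reagent. Survival expressed as percentage of control cultures and IC50 derived by curve fitting.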
The target of assay [11] is MAP kinase-activated protein kinase 5 (Homo sapiens, UniProt Q8IW41). Put plainly: Inhibition of MK5 using ATP as substrate.
In assay [12] the target is Serine/threonine-protein kinase pim-2 (Homo sapiens, UniProt Q9P1W9). Put plainly: Inhibition of PIM2 using ATP as substrate.
In assay [13] the target is Vascular endothelial growth factor receptor 2 (Homo sapiens, UniProt P35968). Put plainly: Inhibition of KDR using ATP as substrate.
For assay [14], the target named is Protein kinase C alpha type (Homo sapiens, UniProt P17252). Put plainly: Inhibition of PKCalpha using ATP as substrate.
In assay [15] the target is Phosphatidylinositol 4,5-bisphosphate 3-kinase catalytic subunit beta isoform (Homo sapiens, UniProt P42338). Put plainly: Inhibition of PI3Kbeta using ATP as substrate.
Assay [16] deals with Rho-associated protein kinase 2 (Homo sapiens, UniProt O75116). Put plainly: Inhibition of ROCK2 using ATP as substrate.
Assay [17] deals with Phosphatidylinositol 4,5-bisphosphate 3-kinase catalytic subunit alpha isoform (Homo sapiens, UniProt P42336). Put plainly: Inhibition of PI3Kalpha using ATP as substrate.
In assay [18] the target is Phosphatidylinositol 4,5-bisphosphate 3-kinase catalytic subunit delta isoform (Homo sapiens, UniProt O00329). Put plainly: Inhibition of PI3Kdelta using ATP as substrate.
The target in assay [19] is T1, Serine/threonine-protein kinase pim-3. Put plainly: Inhibition of PIM3 using ATP as substrate.
Assay [20] has as its target Serine/threonine-protein kinase mTOR (Homo sapiens, UniProt P42345). Put plainly: Inhibition of mTOR using ATP as substrate.
Assay [21] concerns the target Phosphatidylinositol 4,5-bisphosphate 3-kinase catalytic subunit gamma isoform (Homo sapiens, UniProt P48736). Put plainly: Inhibition of PI3Kgamma using ATP as substrate.
A short description of assay [22]: Inhibition of PKA using ATP as substrate.
In the next assay the test system is K562. Put plainly: Growth inhibition of human K562 cells after 48 hrs by WST-1 assay. The following applies: K562, 48 h. The class given is functional, cell-based. The procedure, abridged: as §2
A general note: Tetrazolium dyes change colour on reduction, which living cells bring about.

Serine/threonine-protein kinase PLK1 (Homo sapiens), sequence (P53350 whole entry): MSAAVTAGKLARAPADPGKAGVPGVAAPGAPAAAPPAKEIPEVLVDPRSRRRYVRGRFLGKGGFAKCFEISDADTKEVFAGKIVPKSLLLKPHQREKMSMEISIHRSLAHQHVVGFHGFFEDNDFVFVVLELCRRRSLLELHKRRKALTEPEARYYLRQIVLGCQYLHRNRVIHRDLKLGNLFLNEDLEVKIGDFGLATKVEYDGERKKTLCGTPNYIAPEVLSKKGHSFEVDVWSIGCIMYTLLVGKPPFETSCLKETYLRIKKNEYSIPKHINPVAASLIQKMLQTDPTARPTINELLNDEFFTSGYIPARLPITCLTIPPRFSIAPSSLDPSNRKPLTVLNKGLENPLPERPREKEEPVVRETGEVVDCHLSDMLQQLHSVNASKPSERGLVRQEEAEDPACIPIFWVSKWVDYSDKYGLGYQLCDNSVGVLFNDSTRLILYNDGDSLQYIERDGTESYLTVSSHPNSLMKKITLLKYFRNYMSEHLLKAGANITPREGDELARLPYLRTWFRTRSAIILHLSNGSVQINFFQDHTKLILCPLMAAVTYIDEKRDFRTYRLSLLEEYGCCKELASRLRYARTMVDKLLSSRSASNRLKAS
Vascular endothelial growth factor receptor 2, sequence (P35968 whole entry): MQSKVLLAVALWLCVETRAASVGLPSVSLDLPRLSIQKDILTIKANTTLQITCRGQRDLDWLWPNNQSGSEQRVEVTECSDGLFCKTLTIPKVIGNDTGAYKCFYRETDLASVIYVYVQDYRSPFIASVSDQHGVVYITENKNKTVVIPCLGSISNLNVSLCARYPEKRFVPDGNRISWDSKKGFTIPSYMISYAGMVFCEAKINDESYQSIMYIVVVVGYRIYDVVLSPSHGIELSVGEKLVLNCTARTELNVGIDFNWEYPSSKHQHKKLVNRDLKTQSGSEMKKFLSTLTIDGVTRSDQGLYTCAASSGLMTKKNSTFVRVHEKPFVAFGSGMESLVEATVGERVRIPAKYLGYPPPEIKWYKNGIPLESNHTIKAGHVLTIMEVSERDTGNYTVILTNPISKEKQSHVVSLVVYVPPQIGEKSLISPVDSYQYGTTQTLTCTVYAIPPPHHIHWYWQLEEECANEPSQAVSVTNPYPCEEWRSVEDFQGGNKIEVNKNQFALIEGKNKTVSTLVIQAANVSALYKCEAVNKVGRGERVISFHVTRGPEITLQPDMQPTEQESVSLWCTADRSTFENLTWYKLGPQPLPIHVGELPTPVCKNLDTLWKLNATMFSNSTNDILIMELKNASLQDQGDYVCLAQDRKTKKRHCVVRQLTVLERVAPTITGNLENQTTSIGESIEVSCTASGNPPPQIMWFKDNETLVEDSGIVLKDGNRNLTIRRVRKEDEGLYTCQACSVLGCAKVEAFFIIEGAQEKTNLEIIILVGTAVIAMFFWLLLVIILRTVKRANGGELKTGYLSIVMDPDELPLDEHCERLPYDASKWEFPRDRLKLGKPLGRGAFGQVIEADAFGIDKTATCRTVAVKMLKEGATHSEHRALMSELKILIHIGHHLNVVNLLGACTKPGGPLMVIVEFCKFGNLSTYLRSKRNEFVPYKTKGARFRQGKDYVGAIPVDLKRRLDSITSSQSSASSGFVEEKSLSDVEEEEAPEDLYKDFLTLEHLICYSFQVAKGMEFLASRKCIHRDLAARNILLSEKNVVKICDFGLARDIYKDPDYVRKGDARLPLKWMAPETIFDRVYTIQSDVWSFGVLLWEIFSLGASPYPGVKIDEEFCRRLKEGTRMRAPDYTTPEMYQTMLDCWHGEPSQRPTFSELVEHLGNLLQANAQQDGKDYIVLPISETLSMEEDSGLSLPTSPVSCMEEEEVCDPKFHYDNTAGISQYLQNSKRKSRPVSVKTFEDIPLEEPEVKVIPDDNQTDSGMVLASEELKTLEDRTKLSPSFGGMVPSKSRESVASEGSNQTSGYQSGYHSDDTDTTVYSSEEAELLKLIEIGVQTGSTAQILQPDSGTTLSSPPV
Receptor-type tyrosine-protein kinase FLT3 (Homo sapiens), sequence (P36888 whole entry): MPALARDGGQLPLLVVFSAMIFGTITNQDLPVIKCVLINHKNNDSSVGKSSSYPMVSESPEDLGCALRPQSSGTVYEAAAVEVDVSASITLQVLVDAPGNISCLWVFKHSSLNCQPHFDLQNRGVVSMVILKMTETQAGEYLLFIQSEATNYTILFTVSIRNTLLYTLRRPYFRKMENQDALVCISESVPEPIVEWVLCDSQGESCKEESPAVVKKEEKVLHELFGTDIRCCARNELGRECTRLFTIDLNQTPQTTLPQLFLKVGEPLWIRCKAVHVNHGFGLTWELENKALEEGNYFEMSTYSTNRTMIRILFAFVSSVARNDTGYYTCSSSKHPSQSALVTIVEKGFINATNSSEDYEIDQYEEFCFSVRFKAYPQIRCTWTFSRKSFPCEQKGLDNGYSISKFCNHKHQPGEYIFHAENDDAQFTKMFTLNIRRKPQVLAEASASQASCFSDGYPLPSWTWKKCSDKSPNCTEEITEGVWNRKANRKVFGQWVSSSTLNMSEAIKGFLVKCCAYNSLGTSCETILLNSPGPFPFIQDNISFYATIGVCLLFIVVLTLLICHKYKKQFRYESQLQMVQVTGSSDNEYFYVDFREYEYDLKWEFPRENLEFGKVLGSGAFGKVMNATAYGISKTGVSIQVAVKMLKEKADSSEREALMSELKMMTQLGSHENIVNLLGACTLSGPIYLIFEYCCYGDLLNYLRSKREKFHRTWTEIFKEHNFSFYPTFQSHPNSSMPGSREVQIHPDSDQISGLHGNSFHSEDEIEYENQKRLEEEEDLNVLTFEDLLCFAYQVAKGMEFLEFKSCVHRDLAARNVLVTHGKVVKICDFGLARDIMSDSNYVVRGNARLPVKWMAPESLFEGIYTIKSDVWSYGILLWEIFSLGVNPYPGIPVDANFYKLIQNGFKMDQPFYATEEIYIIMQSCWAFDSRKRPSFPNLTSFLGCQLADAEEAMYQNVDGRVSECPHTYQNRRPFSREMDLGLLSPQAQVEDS
Phosphatidylinositol 4,5-bisphosphate 3-kinase catalytic subunit alpha isoform, sequence (P42336 whole entry, canonical isoform): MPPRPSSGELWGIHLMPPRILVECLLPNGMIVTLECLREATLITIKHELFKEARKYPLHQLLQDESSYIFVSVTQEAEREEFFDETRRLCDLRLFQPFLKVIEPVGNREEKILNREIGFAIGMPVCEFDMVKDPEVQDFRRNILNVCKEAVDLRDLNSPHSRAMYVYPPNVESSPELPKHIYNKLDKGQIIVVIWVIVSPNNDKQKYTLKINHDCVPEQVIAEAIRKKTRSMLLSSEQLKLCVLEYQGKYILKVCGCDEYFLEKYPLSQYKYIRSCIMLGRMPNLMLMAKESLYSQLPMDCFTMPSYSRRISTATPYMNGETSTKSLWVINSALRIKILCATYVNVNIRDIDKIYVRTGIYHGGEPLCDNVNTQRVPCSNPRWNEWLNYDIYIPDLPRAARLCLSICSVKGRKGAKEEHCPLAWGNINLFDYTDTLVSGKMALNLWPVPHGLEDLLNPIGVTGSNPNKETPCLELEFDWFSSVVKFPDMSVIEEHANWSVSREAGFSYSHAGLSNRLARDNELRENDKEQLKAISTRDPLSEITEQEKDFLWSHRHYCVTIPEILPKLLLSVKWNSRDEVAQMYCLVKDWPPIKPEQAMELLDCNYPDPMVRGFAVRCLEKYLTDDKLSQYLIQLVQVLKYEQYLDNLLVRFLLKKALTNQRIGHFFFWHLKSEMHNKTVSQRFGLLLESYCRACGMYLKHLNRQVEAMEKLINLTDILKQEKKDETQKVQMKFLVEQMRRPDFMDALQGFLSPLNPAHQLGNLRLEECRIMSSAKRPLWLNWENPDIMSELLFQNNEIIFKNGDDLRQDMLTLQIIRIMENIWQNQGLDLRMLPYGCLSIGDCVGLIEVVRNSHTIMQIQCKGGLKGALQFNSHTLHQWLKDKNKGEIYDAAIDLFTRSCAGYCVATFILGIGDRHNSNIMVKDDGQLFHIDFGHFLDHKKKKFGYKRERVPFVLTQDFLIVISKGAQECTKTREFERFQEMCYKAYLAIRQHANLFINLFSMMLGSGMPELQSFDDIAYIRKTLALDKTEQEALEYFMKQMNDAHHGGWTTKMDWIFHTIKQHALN

The term ΔTm denotes the shift of the melting midpoint relative to a reference. As for `N#CC1c2c([nH]c3c(Cl)c(Cl)ccc23)C(=O)NC12CCCCC2` (racemic), the ΔTm in assay [1] is -0.2 °C; in assay [2], 4.9 °C; in assay [3], 0 °C; in assay [4], 0.3 °C; in assay [5], 2.2 °C.

On to `Cn1c2c(c3ccc(Cl)c(Cl)c31)C(C#N)C1(CCOCC1)NC2=O` (centres undefined), for which the ΔTm in assay [1] was determined as 0 °C; in assay [2] it was 4.7 °C; in [3], 1.1 °C; in assay [4], 0.8 °C; in assay [5], 2.7 °C.

On to `CCN1CCC2(CC1)NC(=O)c1c(c3ccc(Cl)c(Cl)c3n1C)C2C#N` (racemic), for which the thermal shift (ΔTm) in assay [1] was determined as 0.2 °C; in [2] it was 7.1 °C; in [3], 2.6 °C; in [4] it was 0.4 °C; in [5] it was 1.6 °C.

Consider `Cn1c2c(c3ccccc31)C(C#N)C(C)(C)NC2=O` (centres undefined), for which the ΔTm in [1] was 0.1 °C; in [2], 1.3 °C; in assay [3], 1.7 °C; in assay [4], 3.2 °C; in assay [5], 0.5 °C.

`CCC1(CC)NC(=O)c2c(c3ccc(Cl)c(Cl)c3n2C)C1C#N` (centres undefined): the thermal shift (ΔTm) was -0.1 °C in assay [1]; 3.4 °C in assay [2]; 0.4 °C in [3]; 0.9 °C in assay [4]; 2.6 °C in assay [5].

`Cn1c2c(c3ccc(Cl)c(Cl)c31)C(C#N)C(C)(C)NC2=O` (centres undefined): the ΔTm in [1] worked out at 2.3 °C; in assay [2] it was 6.2 °C; in assay [3] it was 0.9 °C; in assay [4], 4.9 °C; in assay [5] it was 5.8 °C.

In the case of `Cn1c2c(Cl)c(Cl)ccc2c2cc[nH]c(=O)c21`, the ΔTm in assay [1] was 4 °C; in assay [2] it was 3.6 °C; in assay [3] it was 3.4 °C; in assay [4], 1.6 °C; in assay [5], 6.2 °C.

On to `Cn1c2c(Cl)c(Cl)ccc2c2cc(N)[nH]c(=O)c21`, for which the thermal shift (ΔTm) in [1] came out at 1.2 °C; in assay [2], 3.6 °C; in [3] it was 2.7 °C; in assay [4] it was 1.4 °C; in [5] it was 6.9 °C.

On to `Cn1c2c(c3ccc(Cl)c(Cl)c31)C(C#N)C1(CCCC1)NC2=O` (centres undefined), for which the ΔTm in assay [1] was 0.1 °C; in assay [2], 3.8 °C; in assay [3] it was 0.1 °C; in [4], 1.3 °C; in [5] it was 2 °C.

Take `Cn1c2c(Cl)c(Cl)ccc2c2cn[nH]c(=O)c21`: the thermal shift (ΔTm) in assay [1] was found to be 1.4 °C; in [2], 2.3 °C; in assay [3], 3.2 °C; in assay [4], 3.1 °C; in assay [5] it was 3.5 °C.

On to `CC1(C)NC(=O)c2[nH]c3c(Cl)c(Cl)ccc3c2C1C#N` (centres undefined), for which the thermal shift (ΔTm) in assay [1] is 0.1 °C; in [2] it was 4 °C; in [3] it was 0.3 °C; in assay [4], 4 °C; in [5] it was 3 °C.

On to `Cn1c2c(c3ccc(Cl)c(Cl)c31)C(CN)C(C)(C)NC2=O` (racemic), for which the shift in melting temperature (ΔTm) was 0.7 °C in assay [1]; 3.7 °C in [2]; 1.8 °C in assay [3]; -0.6 °C in assay [4]; 7.5 °C in [5].

With `Cn1c2c(c3ccc(Cl)c(Cl)c31)C(C#N)C1(CCN(C(=O)OC(C)(C)C)CC1)NC2=O` (racemic), the shift in melting temperature (ΔTm) in assay [1] was -0.4 °C; in [2], 0.6 °C; in [3] it was 0.3 °C; in [4] it was 0.5 °C; in assay [5], 0.6 °C.

In the case of `CN1CCC2(CC1)NC(=O)c1c(c3ccc(Cl)c(Cl)c3n1C)C2C#N` (racemic), the inhibition entry in assay [6], in assay [7] and in assay [8] was “inactive” throughout. Besides, the ΔTm was 0.2 °C in [1]; 7.2 °C in [2]; 3.4 °C in assay [3]; 0.6 °C in [4]; 2.7 °C in assay [5].

Usually IC50 stands for the concentration at which inhibition is half-maximal. Low readings indicate inhibition by little substance, high ones a need for much substance. In the case of `Cn1c2c(c3ccc(Cl)c(Cl)c31)C(C#N)C1(CCNCC1)NC2=O` (racemic), in the assay on MV4-11, the inhibition result was “Dose-dependent effect”. In addition, the IC50 worked out at 7.7 µM in assay [9]; 4.68 µM in assay [10]; 1.7 µM in [11]; 0.24 µM in assay [12]; 7.2 µM in assay [13]; 2.2 µM in assay [14]. Further, the IC50 is 8.6 µM in [15]; 0.22 µM in assay [16]; greater than 9.1 µM in assay [17]; 4.7 µM in assay [18]; 0.09 µM in assay [19]; greater than 9.1 µM in [20]. The half-inhibitory concentration (IC50) in assay [21] turned out to be 3.1 µM; in assay [22], 0.077 µM; in the assay with K562 it was 6.49 µM. The ΔTm in [1] was 0.8 °C; in [2], 9.6 °C; in assay [3], 5.6 °C; in [4], 1.4 °C; in [5], 4.3 °C.

In the case of `CC(=O)NCC1c2c(n(C)c3c(Cl)c(Cl)ccc23)C(=O)NC1(C)C` (racemic), the ΔTm in [1] came out at 0.4 °C; in assay [2], 0.7 °C; in assay [3] it was 0.3 °C; in [4], 0.7 °C; in assay [5] it was 0.9 °C.
